Measurements as given in ChEMBL document CHEMBL4602721, “Discovery of Potent Inhibitors against P-Glycoprotein-Mediated Multidrug Resistance Aided by Late-Stage Functionalization of a 2-(4-(Pyridin-2-yl)phenoxy)pyridine Analogue” (J Med Chem, 2020).

Key:
[1] = target: T1, ATP-dependent translocase ABCB1 (Homo sapiens, UniProt P08183); assay: Reversal of Pgp-mediated DOX resistance in human SW620/AD300 cells assessed as potentiation of DOX-induced cytotoxicity by measuring inhibition of cell proliferation at 1 uM incubated for 48 hrs by SRB assay (reference value: 5.3 +/- 3 %); format: cell-based
[2] = target: T1, ATP-dependent translocase ABCB1; assay: Reversal of Pgp-mediated DOX resistance in human SW620/AD300 cells assessed as potentiation of DOX-induced cytotoxicity by measuring change in DOX IC50 at 1 uM incubated for 48 hrs by SRB assay relative to DOX alone; format: cell-based; settings: sw620/ad300, 48 h
[3] = Cytotoxicity against human SW620/AD300 cells assessed as cell growth inhibition at 10 uM incubated for 48 hrs by SRB assay relative to control; format: cell-based; settings: read-out: GI
K562/A02 = assay: Potentiation of DOX-induced anti tumor activity against human K562/A02 cells xenografted in BALB/c mouse assessed as tumor size at 3 mg/kg, iv administered every 2 days for 14 days measured during compound dosing by caliper method (reference value: 610 mm3); format: functional
How it was run: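 Mice bearing subcutaneous ABCB1-overexpressing K562/A02 xenografts treated with DOX alone, modulator alone, or combinations (verapamil as comparator) for 14 days; tumor volume measured every two days.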

T1 sequence (P08183 whole entry): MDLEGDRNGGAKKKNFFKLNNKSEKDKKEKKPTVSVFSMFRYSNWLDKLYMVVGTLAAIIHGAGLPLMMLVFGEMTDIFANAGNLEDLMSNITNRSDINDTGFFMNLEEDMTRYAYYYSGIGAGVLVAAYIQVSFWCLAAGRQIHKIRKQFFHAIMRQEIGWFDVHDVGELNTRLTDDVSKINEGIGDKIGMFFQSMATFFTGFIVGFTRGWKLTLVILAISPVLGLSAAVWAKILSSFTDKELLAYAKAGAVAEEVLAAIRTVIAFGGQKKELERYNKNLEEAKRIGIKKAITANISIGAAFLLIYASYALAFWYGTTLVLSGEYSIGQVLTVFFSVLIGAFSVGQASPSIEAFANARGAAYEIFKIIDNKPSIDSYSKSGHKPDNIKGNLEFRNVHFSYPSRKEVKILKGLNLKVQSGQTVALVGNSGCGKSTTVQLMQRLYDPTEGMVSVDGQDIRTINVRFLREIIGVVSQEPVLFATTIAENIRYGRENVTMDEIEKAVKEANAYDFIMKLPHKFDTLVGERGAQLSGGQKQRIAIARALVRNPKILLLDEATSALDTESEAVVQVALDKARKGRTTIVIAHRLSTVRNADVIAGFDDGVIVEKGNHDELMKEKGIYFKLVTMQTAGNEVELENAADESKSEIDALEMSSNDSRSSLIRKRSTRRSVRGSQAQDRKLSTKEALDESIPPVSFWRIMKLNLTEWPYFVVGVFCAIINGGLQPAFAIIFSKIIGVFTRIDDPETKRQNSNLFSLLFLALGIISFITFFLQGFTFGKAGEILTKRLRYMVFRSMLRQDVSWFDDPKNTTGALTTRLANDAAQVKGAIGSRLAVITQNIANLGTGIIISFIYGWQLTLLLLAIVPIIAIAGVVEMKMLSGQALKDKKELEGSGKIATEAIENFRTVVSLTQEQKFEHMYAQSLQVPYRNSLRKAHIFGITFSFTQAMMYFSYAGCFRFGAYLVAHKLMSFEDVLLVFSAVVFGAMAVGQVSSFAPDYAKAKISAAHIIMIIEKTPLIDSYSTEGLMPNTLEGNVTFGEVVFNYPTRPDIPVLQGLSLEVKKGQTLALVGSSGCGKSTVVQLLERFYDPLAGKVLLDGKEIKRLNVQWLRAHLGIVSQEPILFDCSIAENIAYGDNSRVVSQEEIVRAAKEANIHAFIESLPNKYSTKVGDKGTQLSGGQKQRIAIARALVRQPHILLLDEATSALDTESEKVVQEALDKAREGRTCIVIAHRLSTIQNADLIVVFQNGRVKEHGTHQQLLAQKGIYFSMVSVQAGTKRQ

## COc1cc2c(cc1OC)CN(C(=O)CCc1c(-c3ccccc3)n(C)c3ncccc13)CC2
[1]
  inhibition at 1 µM: 17.7%

## COc1cc2c(cc1OC)CN(C(=O)/C=C/c1ccc(Oc3ccc(-c4ccccn4)cc3)nc1)CC2
[1]
  inhibition at 1 µM: 26.7%

## COc1cc2c(cc1OC)CN(C(=O)/C=C/c1c3n(c4ccccc14)C(c1cccs1)Oc1ccccc1-3)CC2 (stereo not given)
[1]
  inhibition at 1 µM: 44.3%

## COc1cc2c(cc1OC)CN(C(=O)/C=C/c1c3n(c4ncccc14)CCc1ccccc1-3)CC2
[1]
  inhibition at 1 µM: 45.4%

## COc1cc2c(cc1OC)CN(CCc1ccc(NC(=O)/C=C/c3cc(-c4ccccn4)cc(C)c3Oc3ccccn3)cc1)CC2
[2]
  fold change (FC): 60.71
[3]
  inhibition at 48 h, 10 µM: 17%
[1]
  inhibition at 1 µM: 64%

## COc1cc2c(cc1OC)CN(CCc1ccc(NC(=O)/C=C/c3ccc(Oc4cccc(-c5ccccn5)c4)nc3)cc1)CC2
[2]
  fold change (FC): 44.52
[1]
  inhibition at 1 µM: 56.5%

## Cn1c(-c2ccccc2)c(/C=C/C(=O)Nc2nc3ccccc3s2)c2cccnc21
[1]
  inhibition at 1 µM: 44.7%

## COc1ccc(C(=O)NN2CC(c3c(-c4ccccc4)n(C)c4ncccc34)=CC2=O)cc1OC
[1]
  inhibition at 1 µM: 14%

## COc1cc2c(cc1OC)CN(C(=O)/C=C(/c1c(-c3ccccc3)n(C)c3ncccc13)C(F)(F)F)CC2
[1]
  inhibition at 1 µM: 32.5%

## COc1cc2c(cc1OC)CN(CCc1ccc(NC(=O)/C=C/c3ccc(Oc4ccc(-c5ccccn5)c(O)c4)nc3)cc1)CC2
[2]
  fold change (FC): 40.72
[1]
  inhibition at 1 µM: 56.4%

## COc1cc2c(cc1OC)CN(C(=O)/C=C(\C)c1c(-c3ccccc3)n(C)c3ncccc13)CC2
[1]
  inhibition at 1 µM: 44%

## COc1ccc(-c2nnc(/C=C/c3c(-c4ccccc4)n(C)c4ncccc34)o2)cc1OC
[1]
  inhibition at 1 µM: 15.1%

## COc1cc2c(cc1OC)CN(S(=O)(=O)/C=C/c1c(-c3ccccc3)n(C)c3ncccc13)CC2
[1]
  inhibition at 1 µM: 37.9%

## COc1cc2c(cc1OC)CN(CCc1ccc(NC(=O)C(c3c(-c4ccccc4)n(C)c4ccccc34)N3CCOCC3)cc1)CC2 (stereo not given)
[2]
  fold change (FC): 60.71
[3]
  inhibition at 48 h, 10 µM: 42%
[1]
  inhibition at 1 µM: 61.7%

## COc1cc2c(cc1OC)CN(CCc1ccc(NC(=O)/C=C/c3ccc(Oc4cc(O)c(-c5ccccn5)c(O)c4)nc3)cc1)CC2
[2]
  fold change (FC): 42.81
[1]
  inhibition at 1 µM: 56.3%

## COc1ccc(CCN(C)CCCC(C#N)(c2ccc(OC)c(OC)c2)C(C)C)cc1OC (stereo not given)
K562/A02
  Activity: 508 mm3
[1]
  inhibition at 1 µM: 26.1%

## COc1cc2c(cc1OC)CN(CCc1ccc(NC(=O)/C=C/c3ccc(Oc4c(I)cc(-c5ccccn5)cc4I)nc3)cc1)CC2
[2]
  fold change (FC): 28.3
[1]
  inhibition at 1 µM: 53.2%

## COc1cc2c(cc1OC)CN(C(=O)/C=C/c1nc(-c3ccccn3)n(C)c1-c1ccccc1)CC2
[1]
  inhibition at 1 µM: 28.2%

## COc1ccc(CN2CC(c3c(-c4ccccc4)n(C)c4ncccc34)=CC2=O)cc1OC
[1]
  inhibition at 1 µM: 20.7%

## Cn1c(-c2ccccc2)c(/C=C/C(=O)NN2Cc3ccccc3C2=O)c2cccnc21
[1]
  inhibition at 1 µM: 18.5%

## COc1cc2c(cc1OC)CN(C(=O)/C=C/c1c(-c3ccccc3)n(C)c3ncccc13)CC2
[1]
  inhibition at 1 µM: 40%

## COc1cc2c(cc1OC)CN(C(=O)/C=C/c1c(-c3ccccc3)nc3ccccn13)CC2
[1]
  inhibition at 1 µM: 37.5%

## COc1ccc2c(C)c(CC(=O)Nc3ccc(CCN4CCc5cc(OC)c(OC)cc5C4)cc3)c(=O)oc2c1
[2]
  fold change (FC): 16.95
[1]
  inhibition at 1 µM: 50.5%

## COc1cc2c(cc1OC)CN(CCc1ccc(NC(=O)C(O)c3c(-c4ccccc4)n(C)c4ccccc34)cc1)CC2 (stereo not given)
[2]
  fold change (FC): 30.35
[1]
  inhibition at 1 µM: 55.3%

## COc1cc2c(cc1OC)CN(CCc1ccc(NC(=O)/C=C/c3c(-c4ccccc4)n(C)c4ncccc34)cc1)CC2
[2]
  fold change (FC): 40.72
[1]
  inhibition at 1 µM: 63%

## COc1cc2c(cc1OC)CN(CCc1ccc(NC(=O)/C=C/c3ccc(Oc4ccc(-c5cccnc5)cc4)nc3)cc1)CC2
[2]
  fold change (FC): 85.62
[3]
  inhibition at 48 h, 10 µM: 13.9%
[1]
  inhibition at 1 µM: 62.6%

## COc1ccc(NC(=O)NC(=O)/C=C/c2c(-c3ccccc3)n(C)c3ncccc23)cc1OC
[1]
  inhibition at 1 µM: 23.3%

## COc1cc2c(cc1OC)CN(CCc1ccc(NC(=O)/C=C/c3ccc(Oc4ccc(-c5ccccn5)cc4I)nc3)cc1)CC2
[2]
  fold change (FC): 43.93
[1]
  inhibition at 1 µM: 59.2%

## COc1cc2c(cc1OC)CN(CCc1ccc(NC(=O)/C=C/c3ccc(Oc4ccc(-c5ccccn5)cc4)nc3)cc1)CC2
[1]
  inhibition at 1 µM: 41.8%

## COc1cc2c(cc1OC)CN(CCc1ccc(NC(=O)C3CC3c3ccc(Oc4ccc(-c5ccccn5)cc4)nc3)cc1)CC2 (stereo not given)
[2]
  fold change (FC): 43.93
[1]
  inhibition at 1 µM: 59%

## COc1cc2c(cc1OC)CN(CCc1ccc(NC(=O)c3ccc(Oc4ccc(-c5ccccn5)cc4)nc3)cc1)CC2
[1]
  inhibition at 1 µM: 36.1%

## COc1cc2c(cc1OC)CN(CCc1ccc(NC(=O)/C=C/c3ccc(Oc4ccc(-c5ccccn5)c(C#N)c4)nc3)cc1)CC2
[2]
  fold change (FC): 54.74
[3]
  inhibition at 48 h, 10 µM: 13.9%
[1]
  inhibition at 1 µM: 58.3%

## COc1cc2c(cc1OC)CN(C(=O)/C=C/c1c3n(c4ccccc14)C(C1CCCCC1)Oc1ccccc1-3)CC2 (stereo not given)
[1]
  inhibition at 1 µM: 40.1%

## COc1ccc(C(=O)NNC(=O)/C=C/c2c(-c3ccccc3)n(C)c3ncccc23)cc1OC
[1]
  inhibition at 1 µM: 10.9%

## COc1cc2c(cc1OC)CN(CCc1ccc(NC(=O)/C=C/c3cccc(Oc4ccc(-c5ccccn5)cc4)n3)cc1)CC2
[2]
  fold change (FC): 33.73
[1]
  inhibition at 1 µM: 60.2%

## COc1cc2c(cc1OC)CN(CCc1ccc(NC(=O)/C=C/c3ccc(Oc4ccc(-c5ccccn5)c(F)c4)nc3)cc1)CC2
[1]
  inhibition at 1 µM: 49.8%

## Cn1c(-c2ccccc2)c(/C=C/C(=O)NN2C(=O)c3ccccc3C2=O)c2cccnc21
[1]
  inhibition at 1 µM: 18.9%

## COc1cc2c(cc1OC)CN(C(=O)/C(F)=C/c1c(-c3ccccc3)n(C)c3ncccc13)CC2
[1]
  inhibition at 1 µM: 12.2%

## COc1cc2c(cc1OC)CN(CCc1ccc(NC(=O)/C=C/c3c(-c4ccccc4)oc4ccccc4c3=O)cc1)CC2
[2]
  fold change (FC): 24.55
[1]
  inhibition at 1 µM: 55.2%

## COc1cc2c(cc1OC)CN(S(=O)(=O)/C=C/c1c(-c3ccccc3)n(C)c3ccccc13)CC2
[1]
  inhibition at 1 µM: 25.4%

## COc1cc2c(cc1OC)CN(CCc1ccc(NC(=O)/C=C/c3ccc(Oc4ccc(-c5ccccn5)c(C)c4)nc3)cc1)CC2
[2]
  fold change (FC): 68.14
[3]
  inhibition at 48 h, 10 µM: 17.1%
[1]
  inhibition at 1 µM: 58.2%

## [2H]c1c([2H])c(-c2ccccn2)c([2H])c([2H])c1Oc1ccc(/C=C/C(=O)Nc2ccc(CCN3CCc4cc(OC)c(OC)cc4C3)cc2)cn1
[1]
  inhibition at 1 µM: 49.5%

## COc1cc2c(cc1OC)CN(C(=O)/C=C/c1c3n(c4ncccc14)Cc1ccccc1-3)CC2
[1]
  inhibition at 1 µM: 22.9%

## COc1cc2c(cc1OC)CN(C(=O)/C=C/c1c3n(c4ccccc14)C(c1ccccc1)Oc1ccccc1-3)CC2 (stereo not given)
[1]
  inhibition at 1 µM: 41.4%

## COc1cc2c(cc1OC)CN(CCc1ccc(NC(=O)/C=C/c3ccc(Oc4ccc(-c5ccccn5)cc4Br)nc3)cc1)CC2
[2]
  fold change (FC): 47.7
[1]
  inhibition at 1 µM: 60.1%

## COc1cc2c(cc1OC)CN(CCc1ccc(NC(=O)/C=C/c3ccc(Oc4ccc(-c5ccccn5)cc4C)nc3)cc1)CC2
[2]
  fold change (FC): 45.12
[1]
  inhibition at 1 µM: 55.1%
